Reference: ChEMBL document CHEMBL5252676, “Dimeric polyphenols to pave the way for new antimalarial drugs” (RSC Med Chem, 2023)
Converted amounts (≈) assume the structure as drawn. “And” between values parts separate entries of the source, which are not always exact repeats. Identical values can stand only once. The source made the active and inactive calls. The calls are words filed in the database; no cut-off is given here.

What was measured:
[1] = Selectivity index, ratio of IC50 for cytotoxicity against HUVEC cells to IC50 for antiplasmodial activity against chloroquine-sensitive Plasmodium falciparum 3D7; type: toxicity, cell-based; conditions: human, read-out: Ratio IC50
[2] = Cytotoxicity against HUVEC cells assessed as inhibition of cell growth incubated for 48 hrs by fluorescence based assay; type: toxicity; conditions: human
Summary of the method: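 HUVEC in EGM-2, at most 10 passages, seeded at 2.5 × 10⁴ cells/well and grown 24 h at 37 °C. Six 2-fold concentrations in triplicate (DMSO max 0.5%) for 48 h. PrestoBlue for 2–3 h, fluorescence 560–590 nm, growth compared with untreated cells. n = 3 separate tests.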

[3] = Hemolytic activity in RBC (unknown origin) assessed as hemolysis at 100 ug/ml incubated for 1 hrs by absorbance based microplate reader analysis relative to control; type: toxicity, cell-based, Erythrocyte; conditions: red blood cells, at 100 µg/mL, read-out: Activity
Summary of the method: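 Human A⁺/O⁺ RBC, 10% v/v in PBS, exposed to compound at 100 μg mL⁻¹ final (DMSO < 1%), in duplicate, stirred 1 h at RT. Centrifuged, supernatant OD₅₅₀ read. % lysis = (sample − PBS)/(1% Triton X-100 − PBS) × 100.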

Plasmodium falciparum [4] = assay: Antiplasmodial activity against chloroquine-sensitive Plasmodium falciparum 3D7 assessed as intraerythrocytic growth inhibition; type: functional, organism-based
Summary of the method: (§1)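 Asexual intraerythrocytic P. falciparum cultured at 37 °C in RPMI with glucose, hypoxanthine, gentamycin and 10% pooled human A+/O+ serum. DMSO stocks of 5–10 mg mL⁻¹ diluted in RPMI, final DMSO at most 1%. Eight two-fold dilutions tested in three consecutive assays. Growth read as Plasmodium lactate dehydrogenase activity at 650 nm against parasitized RBC (100%) and free RBC (0%). IC50 in triplicate; artemisinin and quinine as controls.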

Plasmodium falciparum [5] = assay: Antiplasmodial activity against chloroquine-resistant Plasmodium falciparum FcB1 assessed as intraerythrocytic growth inhibition; type: functional, organism-based; summary of the method: as §1
Plasmodium falciparum [6] = assay: Antiplasmodial activity against multidrug-resistant Plasmodium falciparum W2 assessed as intraerythrocytic growth inhibition; type: functional, organism-based; summary of the method: as §1
[7] = Aqueous solubility of compound assessed as Cmax incubated for 3 days by UV spectrophotometer based shake-flask method; type: physicochemical; conditions: water (aqueous); time 3 day; read-out: Cmax
Summary of the method: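 Shake-flask: excess solid stirred overnight in MilliQ water at RT (~25 °C), filtered 0.45 μm, diluted, absorbance read at the λmax from a UV scan. Quantified against a 3-point calibration curve (R² > 0.95). Fresh saturated solutions were made on 3 consecutive days.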

[8] = Toxicity in zebrafish embryos assessed as survival at highest concentration measured for 3 days relative to control; parameters: species or system Danio rerio; conditions: in vivo, time 3 day, read-out: Activity
Summary of the method: (§2)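 Zebrafish embryos were synchronized 24 h after collection and kept at 28 °C with chorion intact, 20 per condition in duplicate. They were exposed to 100, 50, 25 or 10 μg mL⁻¹ from 100 mg mL⁻¹ DMSO stocks (final DMSO under 0.1%), with medium renewed daily for 3 days. Aspect, hatching and mortality were followed to 96 hpf against 30 control embryos in water with 0.1% DMSO.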

[9] = Toxicity in zebrafish embryos assessed as reduction in brain size at 10 to 100 ug/ml measured for 3 days; type: tissue-based, Danio rerio; conditions: in vivo, 72 h, dose 10-100 µg/ml, time 3 day
[10] = Toxicity in zebrafish embryos assessed as brain misshape at 10 to 100 ug/ml measured for 3 days; type: tissue-based, Danio rerio; conditions: in vivo, 72 h, dose 10-100 µg/ml, time 3 day
[11] = Toxicity in zebrafish embryos assessed as modified heart rate at 10 to 100 ug/ml measured for 3 days; parameters: species or system Danio rerio; conditions: in vivo, 72 h, dose 10-100 µg/ml, time 3 day
[12] = Toxicity in zebrafish embryos assessed as egg hatching at 10 to 100 ug/ml measured for 72 hrs relative to control; type: tissue-based, Danio rerio; conditions: in vivo, at 10 to 100 µg/mL, dose 10-100 µg/ml
[13] = Toxicity in zebrafish embryo assessed as developmental defects at 10 to 100 ug/ml measured 24 hrs post fertilization; parameters: species or system Danio rerio; conditions: in vivo, dose 10-100 µg/ml
[14] = Toxicity in zebrafish embryo assessed as survival at 10 to 100 ug/ml measured 24 hrs post fertilization relative to control; parameters: species or system Danio rerio; conditions: in vivo, at 10 to 100 µg/mL, dose 10-100 µg/ml, read-out: Activity; summary of the method: as §2
[15] = Toxicity in mouse at 150 mg/kg, ip administered 2 hrs once for 6 hrs and measured for 24 hrs; type: organism-based; conditions: in vivo
Summary of the method: (§3)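 Two mice per route (i.p. or p.o.) received 4 increasing doses over 6 h (every 2 h) in Tween 80/EtOH/saline (7/3/90), then were followed for 24 h for health or behavioural problems. Maximal dose is set as 50% of the cumulative dose giving toxicity.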

[16] = Toxicity in mouse at 200 mg/kg, po administered 2 hrs once for 6 hrs and measured for 24 hrs; type: organism-based; conditions: in vivo; summary of the method: as §3
Plasmodium berghei [17] = assay: Antiplasmodial activity against Plasmodium berghei NK173 infected in Swiss CD-1 mouse model of malaria assessed as reduction in parasitaemia at 50 mg/kg, po measured after 4 days by giemsa staining based microscopic analysis relative to control; type: functional; parameters: scale not given: the % may be the effect or the level left; conditions: time 4 day
Summary of the method: (§4)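 Peters' 4-day suppressive test: female Swiss CD1 mice (10 weeks, 25 ± 2 g), six per group, infected i.p. with P. berghei NK173-parasitized RBC at D1. Dosing 2–3 h post-infection, then daily for 3 days, in 7% Tween 80/3% EtOH in saline. Giemsa thin tail-blood smears (≥500 erythrocytes) at D4 (2 h post-dose) and D7. Inhibition is taken versus vehicle controls.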

Plasmodium berghei [18] = assay: Antiplasmodial activity against Plasmodium berghei NK173 infected in Swiss CD-1 mouse model of malaria assessed as reduction in parasitaemia at 50 mg/kg, ip measured after 4 days by giemsa staining based microscopic analysis relative to control; type: functional; parameters: scale not given: the % may be the effect or the level left; conditions: time 4 day; summary of the method: as §4
[19] = Selectivity index, ratio of IC50 for antiplasmodial activity against chloroquine-resistant Plasmodium falciparum FcB1 to IC50 for antiplasmodial activity against chloroquine-sensitive Plasmodium falciparum 3D7; type: functional
[20] = Selectivity index, ratio of IC50 for antiplasmodial activity against chloroquine-resistant Plasmodium falciparum FcB1 to IC50 for antiplasmodial activity against multidrug-resistant Plasmodium falciparum W2; type: functional
[21] = Toxicity in zebrafish embryos assessed as reduction in egg hatching measured for 72 hrs; parameters: species or system Danio rerio; conditions: in vivo, dose 10-100 µg/ml
[22] = Toxicity in zebrafish embryo assessed as egg hatching at 100 ug/ml measured for 72 hrs relative to control; type: tissue-based, Danio rerio; conditions: in vivo, at 100 µg/mL
[23] = Toxicity in zebrafish embryos assessed as reduction in egg hatching at 10 to 100 ug/ml measured 5 days post fertilization; parameters: species or system Danio rerio; conditions: in vivo, 120 h, dose 10-100 µg/ml, time 5 day
Plasmodium berghei [24] = assay: Antiplasmodial activity against Plasmodium berghei NK173 infected in Swiss CD-1 mouse model of malaria assessed as reduction in parasitaemia at 4 mg/kg, ip measured after 7 days by giemsa staining based microscopic analysis; type: functional, organism-based; conditions: time 7.0 day; summary of the method: as §4
Plasmodium berghei [25] = assay: Antiplasmodial activity against Plasmodium berghei NK173 infected in Swiss CD-1 mouse model of malaria assessed as reduction in parasitaemia at 25 mg/kg, po measured after 7 days by giemsa staining based microscopic analysis; type: functional, organism-based; conditions: time 7.0 day; summary of the method: as §4
[26] = test system: Plasmodium vinckei petteri; assay: Antiplasmodial activity against Plasmodium vinckei petteri infected in Swiss mouse model assessed as inhibition of parasite growth at 50 to 100 mg/kg,ip administered for 4 days relative to control; type: functional; parameters: scale not given: the % may be the effect or the level left; conditions: dose 50-100 mg/kg, time 4 day
[27] = test system: Plasmodium vinckei petteri; assay: Antiplasmodial activity against Plasmodium vinckei petteri infected in Swiss mouse model assessed as inhibition of parasite growth administered intraperitoneally for 4 days; type: functional; conditions: 96 h, route ip, time 4 day
Plasmodium berghei [28] = assay: Antiplasmodial activity against Plasmodium berghei NK173 infected in Swiss CD-1 mouse model of malaria assessed as reduction in parasitaemia at 50 mg/kg, po measured after 7 days by giemsa staining based microscopic analysis; type: functional, organism-based; conditions: time 7.0 day; summary of the method: as §4
[29] = test system: Plasmodium vinckei petteri; assay: Antiplasmodial activity against Plasmodium vinckei petteri infected in Swiss mouse model assessed as inhibition of parasite growth administered orally for 4 days; type: functional; conditions: 96 h, route po, time 4 day
[30] = Oral bioavailability in human; type: ADME, organism-based; conditions: in vivo
Plasmodium falciparum [31] = assay: Antiplasmodial activity against Plasmodium falciparum 3D7 assessed as inhibition of parasite reduction by Plasmodium lactate dehydrogenase activity
[32] = test system: Plasmodium vinckei petteri; assay: Antiplasmodial activity against Plasmodium vinckei petteri infected in Swiss mouse model assessed as reduction in parasitaemia at 50 mg/kg, ip administered for 4 days; parameters: scale not given: the % may be the effect or the level left; conditions: time 4 day
[33] = Cytotoxicity against HUVEC confluent cells assessed as inhibition of cell growth incubated for 48 hrs by fluorescence based assay; type: toxicity; conditions: human
Summary of the method: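 Confluent HUVEC: plates seeded 3 days before treatment, then exposed to six 2-fold concentrations for 48 h. PrestoBlue fluorescence read-out (560–590 nm), compared with untreated cells.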

Plasmodium falciparum [34] = assay: Antiplasmodial activity against Plasmodium falciparum 3D7 assessed as inhibition of parasite reduction by giemsa staining based analysis; type: functional, organism-based
Summary of the method: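 3D7 cultures were exposed to compound for 48 h. Parasitaemia was then scored by microscopy as a visual check of parasite burden.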

Structure (SMILES) | selectivity ratio [1] | IC50 at 48 h [2] [µM] | hemolysis at 1 h, 100 ug/ml [3] [%] | IC50 (Plasmodium falciparum [4]) [µM] | IC50 (Plasmodium falciparum [5]) [µM] | IC50 (Plasmodium falciparum [6]) [µM] | solubility thermodynamic at 72 h [7] [µM] | survival at 72 h [8] [%] | Activity [9] | Activity [10] | Activity [11] | Activity [12] [%] | Activity [13] | survival at 24 h [14] [%] | also measured
O=C(OCCCOC(=O)c1cc(O)c(O)c(O)c1)c1cc(O)c(O)c(O)c1 | > 23 | > 132 | < 1 | 5.8 | 3.2 | 4.1 | 2700 (≈ 1030 µg/mL) | > 90 | Non-Toxic | Non-Toxic | Non-Toxic | 100 | Non-Toxic | > 95 | Activity [15]: Non-Toxic; Activity [16]: Non-Toxic; Activity (Plasmodium berghei [17]): 5%; Activity (Plasmodium berghei [18]): 26%
O=C(NCCCNC(=O)c1cc(O)c(O)c(O)c1)c1cc(O)c(O)c(O)c1 | 28 | 130 | < 1 | 9.9 | 26 | 12 | 610 (≈ 231 µg/mL) | > 90 | Non-Toxic | Non-Toxic | Non-Toxic | – | Non-Toxic | > 95 | Ratio IC50 [19]: 2; Ratio IC50 [20]: 2; Activity [21]: Dose-Dependent Effect; Activity [22]: 20%; Activity [23]: Toxic; Activity [15]: Non-Toxic; Activity [16]: Non-Toxic; Activity (Plasmodium berghei [17]): 54%; Activity (Plasmodium berghei [18]): 66%
CCN(CC)CCCC(C)Nc1ccnc2cc(Cl)ccc12 (stereo unspecified) [CHLOROQUINE] | – | – | < 1 | – | – | – | – | – | – | – | – | – | – | – | Activity (Plasmodium berghei [24]): inactive; Activity (Plasmodium berghei [25]): inactive
O=c1oc2c(O)c(O)cc3c(=O)oc4c(O)c(O)cc1c4c23 [ELLAGIC ACID] | > 59 | > 165 | < 1 | 2.8 | 7.5 | 8.9 | 18 (≈ 5.44 µg/mL) | – | – | – | – | – | – | – | Activity [26]: 100%; ED50 [27]: < 1 mg/kg; Activity (Plasmodium berghei [28]): inactive; ED50 [29]: > 100 mg/kg; bioavailability [30]: 1%; IC50 (Plasmodium falciparum [31]): 2.8 µM; Activity [32]: 100%
O=C(OCCCOC(=O)c1cc(O)c(OCc2ccccc2)c(O)c1)c1cc(O)c(OCc2ccccc2)c(O)c1 | 8 | 14 | < 1 | 1.8 | 1.7 | 1.9 | 26 (≈ 14.6 µg/mL) | > 90 | Non-Toxic | Non-Toxic | Non-Toxic | 100 | Non-Toxic | > 95 | IC50 at 48 h [33]: 12.1 µM
O=C(OCCOC(=O)c1cc(O)c(O)c(O)c1)c1cc(O)c(O)c(O)c1 | 19 | 69 | < 1 | 3.7 | 3.7 | 6.7 | 430 (≈ 157 µg/mL) | > 90 | Non-Toxic | Non-Toxic | Non-Toxic | 100 | Non-Toxic | > 95 | –
O=C(NCCCOC(=O)c1cc(O)c(O)c(O)c1)c1cc(O)c(O)c(O)c1 | 11 | 59 | < 1 | 6.3 | 4.7 | 6.8 | 2100 (≈ 797 µg/mL) | > 90 | Non-Toxic | Non-Toxic | Non-Toxic | – | Non-Toxic | > 95 | Activity [21]: Dose-Dependent Effect; Activity [23]: Toxic
O=C(OCCCCOC(=O)c1cc(O)c(O)c(O)c1)c1cc(O)c(O)c(O)c1 | > 35 | > 127 | < 1 | 3.7 | 5.7 | 5 | 150 (≈ 59.1 µg/mL) | > 90 | Non-Toxic | Non-Toxic | Non-Toxic | 100 | Non-Toxic | > 95 | –
O=C(O)c1cc(O)c(O)c(O)c1 [GALLIC ACID] | > 4 | > 294 | < 1 | 68 | – | – | 70000 (≈ 11900 µg/mL) | – | – | – | – | – | – | – | IC50 (Plasmodium falciparum [34]): > 10 µM and 68 µM
